Data on one molecule can be found in ChEMBL document CHEMBL4842350, “Discovery of a Novel Bromodomain and Extra Terminal Domain (BET) Protein Inhibitor, I-BET282E, Suitable for Clinical Progression” (J Med Chem, 2021).

pIC50: −log10 of the molar value.

For data set [1], the target named is T1, Bromodomain-containing protein 4 (Homo sapiens, UniProt O60885). Put plainly: Inhibition of BRD4 in human whole blood assessed as reduction in LPS-induced IL-6 secretion preincubated for 30 mins followed by LPS stimulation and measured after 24 hrs by MSD assay. The class given is tissue-based.
A short description of data set [2]: Clearance in Wistar Han rat blood at 1 mg/kg/hr, iv measured upto 26 hrs by LC-MS/MS analysis. The class given is ADME, organism-based.
Data set [3] deals with T1, Bromodomain-containing protein 4. As to the kind of experiment: Binding affinity to BRD4 (unknown origin) assessed as change in melting temperature.
Data set [4] is described as follows: Oral bioavailability in CD1 mouse at 3 mg/kg measured upto 8 hrs by LC-MS/MS analysis. The settings on record: in vivo. The class given is ADME, organism-based. An outline of the steps: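 Naive male CD1 mice (n = 3) given 3 mg/kg by oral gavage as suspension in 1% (w/v) methylcellulose 400, 0.6 mg/mL. Tail-vein blood to 8 h plus terminal cardiac sample at 12 h; LC-MS/MS, LLQ 5 ng/mL.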

Data set [5] can be described thus: Oral bioavailability in Beagle dog at 3 mg/kg measured upto 24 hrs by HPLC-MS/MS analysis. The following applies: in vivo.
Data set [6] is described as follows: Unbound fraction in Wistar Han rat blood at 100 to 1000 ng/ml by LC-MS/MS-based rapid equilibrium dialysis method. The class given is ADME, tissue-based. The settings on record: dose 100-1000 ng/ml. An outline of the steps:
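Whole blood (male Balb/C mouse, male Wistar Han rat, male Beagle dog; human from one unmedicated donor) spiked to nominal 100 and 1000 ng/mL; 10 min at 37 °C, then rapid equilibrium dialysis against PBS 4 h at 37 °C, 100 rpm. Matrix-matched acetonitrile extraction, LC-MS/MS; mean of n = 6.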

Data set [7] can be described thus: Oral bioavailability in Wistar Han rat at 3 mg/kg measured upto 24 hrs by HPLC-MS/MS analysis. The following applies: in vivo.
A short description of data set [8]: Passive permeability in MDCK cells. The class given is ADME, cell-based, Canis lupus familiaris. The settings on record: dog, read-out: permeability.
A short description of data set [9]: Volume of distribution at steady state in Beagle dog at 1 mg/kg/hr, iv measured upto 28 hrs by LC-MS/MS analysis. The class given is ADME, organism-based, Canis lupus familiaris. The following applies: in vivo, read-out: Vdss.
Data set [10] has as its target Bromodomain-containing protein 4 (Homo sapiens, UniProt O60885, Y390A). As to the kind of experiment: Displacement of Alexa Fluor 647 labelled ligand from recombinant human N-terminal 6His-tagged BRD4-BD1 Y390A mutant (1 to 477 residue) expressed in Escherichia coli incubated for 30 mins by TR-FRET assay. A general note: Time-resolved FRET reads energy transfer from a long-lived donor to a nearby acceptor.

For data set [11], the target named is T1, Bromodomain-containing protein 4. Put plainly: Binding affinity to BRD4 (unknown origin) by ITC assay. In general terms: In ITC the heat of successive injections is recorded.
Data set [12] can be described thus: Total blood clearance in Beagle dog at 1 mg/kg/hr, iv measured upto 28 hrs by LC-MS/MS analysis relative to hepatic blood flow. In kind it is ADME, organism-based, Canis lupus familiaris. The settings on record: in vivo.
A short description of data set [13]: Cmax in Wistar Han rat at 1 mg/kg, po measured upto 24 hrs by HPLC-MS/MS analysis. In kind it is ADME, organism-based. Also noted: route oral, dose 1 mg/kg, time <=24. The settings on record: in vivo. An outline of the steps: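 Oral suspension in 1% (w/v) hydroxypropylmethyl cellulose in water; male rats (n = 3) and male dogs (n = 4). AUC taken from 0 h to last quantifiable time point; Cmax is maximum observed plasma concentration; Tmax reported as median. Mean ± SD.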

A further data set addresses Cytochrome P450 3A4 (Homo sapiens, UniProt P08684). As to the kind of experiment: Inhibition of recombinant human CYP3A4 expressed in Escherichia coli using VR as probe substrate incubated for 15 to 60 mins by fluorometric assay. In kind it is ADME. An outline of the steps:
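Recombinant human CYPs coexpressed with NADPH reductase in E. coli bactosomes (0.1 mg protein/mL); profluorescent substrates ER (1A2), BMC (2C19), MMC (2D6), VividGreen or VividRed (3A4).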

Cytochrome P450 3A4, sequence (P08684 whole entry): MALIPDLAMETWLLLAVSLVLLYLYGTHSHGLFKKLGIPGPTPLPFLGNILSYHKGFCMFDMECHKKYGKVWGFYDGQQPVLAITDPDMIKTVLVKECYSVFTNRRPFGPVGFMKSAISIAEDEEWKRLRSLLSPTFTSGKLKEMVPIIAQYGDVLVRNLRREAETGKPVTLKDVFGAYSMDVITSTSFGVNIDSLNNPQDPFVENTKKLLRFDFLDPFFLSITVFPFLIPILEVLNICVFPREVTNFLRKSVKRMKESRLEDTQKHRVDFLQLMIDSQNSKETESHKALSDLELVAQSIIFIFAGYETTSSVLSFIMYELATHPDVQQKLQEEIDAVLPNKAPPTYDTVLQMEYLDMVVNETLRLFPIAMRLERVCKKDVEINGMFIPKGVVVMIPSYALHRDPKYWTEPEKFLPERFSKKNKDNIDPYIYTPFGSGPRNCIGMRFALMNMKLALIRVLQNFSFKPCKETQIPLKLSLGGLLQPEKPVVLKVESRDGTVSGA

By pIC50 is commonly meant the negative decadic logarithm of the IC50, by convention in mol/L. One may read the clearance as a measure of how efficiently the substance is removed, as volume per time. As usually defined, the ΔTm is the change in melting temperature against a reference sample. By bioavailability is commonly meant dose-corrected exposure relative to a reference, in per cent. A higher bioavailability goes with good availability. The fraction unbound is free concentration divided by total concentration. As usually defined, the Cmax is the peak of the concentration-time curve. As for `COC[C@@H](C)n1c(C2CCOCC2)nc2cnc3cc(-c4c(C)noc4C)c(OC)cc3c21`, the pIC50 in data set [1] was 6.50; in [10], 7.40; at Cytochrome P450 3A4, below 4.30. The molecule also had a clearance in data set [2] of 20 mL/min/kg. Further, in [3], the ΔTm was determined as 9.9 °C. Further, the bioavailability in [4] came to 51%; in [7], 74%. The F in [5] was 31%. Moreover, the fraction unbound in data set [6] was 0.16. Further, the Papp in [8] was 34.6 ×10⁻⁶ cm/s. Also, the Vd in [9] was found to be 3.1 L/kg. The same molecule gave an Activity in data set [11] of 47.5 nM. The same molecule returned a CLH in data set [12] of 68%. Also, in data set [13], the peak level (Cmax) was 125 ng/mL.
